These results are taken from ChEMBL document CHEMBL1800043, “(-)-Duryne and its homologues, cytotoxic acetylenes from a marine Sponge Petrosia sp” (J Nat Prod, 2011).

The test has as its system HeLa. The test is described as follows: Cytotoxicity against human HeLa cells after 72 hrs by MTT assay. It is filed as functional, cell-based. In short, it runs like this: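 HeLa cells grown in DMEM with 10% FBS, 2 μg/mL gentamycin and 2 μg/mL antibiotic-antimycotic at 37 °C under 5% CO2. Seeded at 1 × 10^4 cells/mL and preincubated 24 h. Sample added, then incubated 72 h. MTT (1 mg/mL saline) added for 3 h. Supernatant discarded, formazan dissolved in DMSO, absorbance read for IC50. Adriamycin was the positive control.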
Turning to `C#C[C@H](O)/C=C/CCCCCCCCC/C=C\CCCCCCCCC/C=C/[C@@H](O)C#C`, the midpoint of inhibition, the IC50, lay at 0.5 µM. Turning to `C#C[C@H](O)/C=C/CCCCCCCCC/C=C\CCCCCCCCCCC/C=C/[C@@H](O)C#C`, half-maximal inhibition (IC50) required 0.26 µM. Compound `C#C[C@H](O)/C=C/CCCCC/C=C\CCCC/C=C\CCCCCCCCC/C=C/[C@@H](O)C#C` gave an IC50 of 0.26 µM. Compound `C#C[C@H](O)/C=C/CCCCCCC/C=C\CCCC/C=C\CCCCCCCCC/C=C/[C@@H](O)C#C` returned an IC50 of 0.1 µM. Compound `C#C[C@H](O)/C=C/CCCCCCCCC/C=C\CCCC/C=C\CCCCCCCCC/C=C/[C@@H](O)C#C` yielded an IC50 of 0.08 µM. In the case of `C#C/C=C\[C@@H](O)CCCCCCCCCCC/C=C\CCCCCCCCC/C=C/[C@@H](O)C#C`, 0.34 µM corresponded to half-maximal inhibition (IC50). Compared with the last compound, the IC50 is about 4.2-fold higher. Consider `COc1cccc2c1C(=O)c1c(O)c3c(c(O)c1C2=O)C[C@@](O)(C(=O)CO)C[C@@H]3O[C@H]1C[C@H](N)[C@H](O)[C@H](C)O1` [DOXORUBICIN], for which the IC50 was 1.64 µM.

Usually IC50 stands for the midpoint of a concentration-inhibition curve. Higher therefore signals weaker potency in that assay.
